This passage reports folding enthalpy and Tm results from the array DNA melting data of Ke et al. (doi:10.1101/2024.01.08.574731).

The nature of series [1]: folding enthalpy; higher = less favourable; fluorescence melt of hairpins on a sequencing array, two-state fit. The following applies: sodium 0.088 M. Put shortly:
(§1)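 Cy3 signals were normalised both to pre-quench Cy3 and to control constructs. They came from library hairpins carrying annealed Cy3 and quencher oligos on a sequenced MiSeq flow cell, imaged in 50 mM Na-HEPES pH 8.0, 25 mM NaCl, in 2.5 °C steps up to 60 °C. Bootstrapped two-state fits gave melting temperature and folding enthalpy, and four replicates were combined by inverse variance. Fitted temperatures were then raised by 9.35 °C to match UV melts.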

The nature of series [2]: melting temperature; fluorescence melt of hairpins on a sequencing array, two-state fit, raised by 9.35 °C to match UV melts. The following applies: sodium 0.088 M. The method in brief:
as §1

Regarding GAAACCGAAAGGTCTTC ((((((....))).))), the folding enthalpy in series [1] was -19.4 kcal/mol. Further, the Tm in series [2] worked out at 40.4 °C.
With GAAACCGAAAGGTGTTC ((((((....))).))), the folding enthalpy in series [1] was -13 kcal/mol. Further, the Tm in series [2] is 36.5 °C.
The corresponding values for GAAACCGGAAACGGTCTC ((.((((....)))).)) are -14.2 kcal/mol and 35.5 °C.
Consider GAAACGCGAAAGCGCTTC (((.(((....))).))), for which the folding enthalpy in series [1] was -18.7 kcal/mol. Moreover, the Tm in series [2] was 51.5 °C.
Taken in the same sequence, the figures for GAAACGCGAAAGCGGTTC (((.(((....))).))) were -27.2 kcal/mol and 66.3 °C.
The corresponding values for GAAACGGAAACGTTTC ((((((....)))))) are -39.8 kcal/mol and 55.3 °C.
Consider GAAACGGGAAACCGCTTC (((.(((....))).))), for which the folding enthalpy in series [1] was -24.2 kcal/mol. Besides, the Tm in series [2] came to 40.4 °C.
The corresponding values for GAAACGGGAAACCGTCTC ((.((((....)))).)) are -13.5 kcal/mol and 32.9 °C.
Taken in the same sequence, the figures for GAAACTGGAAACAGCTTC (((.(((....))).))) were -31.1 kcal/mol and 32.5 °C.
Taken in the same sequence, the figures for GAAACTGGAAACAGTTTC (((((((....))))))) were -51.5 kcal/mol and 56.9 °C.
On to GAAAGCACGAAAGTGTTC (((..(((....)))))), for which, in series [1], the folding enthalpy was -9.28 kcal/mol. For the same sequence, the Tm in series [2] amounted to 24 °C.
As for GAAAGCGAAAGCTACTTC ((((((....)))..))), the folding enthalpy in series [1] was -14.6 kcal/mol. Also, in series [2], the Tm was determined as 35.9 °C.
Taken in the same sequence, the figures for GAAAGCGAAAGCTCATTC ((((((....)))..))) were -8.68 kcal/mol and 23.9 °C.
Regarding GAAAGCGAAAGCTGTTC ((((((....))).))), the folding enthalpy in series [1] was -10.8 kcal/mol. Also, the Tm in series [2] was determined as 34.1 °C.
Taken in the same sequence, the figures for GAAAGCGAAAGCTTTC ((((((....)))))) were -34.9 kcal/mol and 64.7 °C.
Taken in the same sequence, the figures for GAAAGCGGAAACACTTTC (((((.(....).))))) were -29.8 kcal/mol and 36.2 °C.
The corresponding values for GAAAGGCGAAAGCCCTTC (((.(((....))).))) are -13 kcal/mol and 38.8 °C.
In the case of GAAAGGGGAAACCCCTTC (((.(((....))).))), the folding enthalpy in series [1] is -14.8 kcal/mol. Besides, the Tm in series [2] stood at 39.9 °C.
Turning to GAAAGGGGAAACCCTTCC (.(((((....))))).), in series [1], the folding enthalpy is -19.7 kcal/mol. The Tm in series [2] turned out to be 32.1 °C.
Take GAAAGTGGAAACACTCTC ((.((((....)))).)): the folding enthalpy in series [1] was -19.4 kcal/mol. Moreover, in series [2], the Tm turned out to be 26.6 °C.
Taken in the same sequence, the figures for GAAATAGGAAACTATTTC (((((((....))))))) were -44.1 kcal/mol and 46.4 °C.
Taken in the same sequence, the figures for GAAATCGAAAGATTTC ((((((....)))))) were -32.5 kcal/mol and 55.9 °C.
The corresponding values for GAAATCGGAAACGATTCC (.(((((....))))).) are -16.6 kcal/mol and 37.1 °C.
Regarding GAAATGCGAAAGCAATTC (((.(((....))).))), in series [1], the folding enthalpy is -20 kcal/mol. Also, the Tm in series [2] was determined as 45.3 °C.
Taken in the same sequence, the figures for GAAATTGAAAAATTTC ((((((....)))))) were -23.6 kcal/mol and 40.3 °C.
The corresponding values for GAAATTGGAAACAATTCC (.(((((....))))).) are -22.9 kcal/mol and 30.5 °C.
Taken in the same sequence, the figures for GAACAAGGAAACTTGTTC (((((((....))))))) were -44.9 kcal/mol and 53 °C.
On to GAACACGAAAGTGATTTC ((((((....)))..))), for which the folding enthalpy in series [1] was -12.3 kcal/mol. Further, the Tm in series [2] is 26.9 °C.
The corresponding values for GAACACGAAAGTGCTTTC ((((((....)))..))) are -13 kcal/mol and 27.8 °C.
Take GAACACGAAAGTGGTTC ((((((....))).))): in series [1], the folding enthalpy is -18.6 kcal/mol. The Tm in series [2] was found to be 47.1 °C.
Take GAACAGCCGAAAGGCTTC (((..(((....)))))): the folding enthalpy in series [1] was -5.48 kcal/mol. The Tm in series [2] turned out to be 24.5 °C.
The corresponding values for GAACAGGGAAACCTGTCC (.(((((....))))).) are -16.1 kcal/mol and 35.1 °C.
Taken in the same sequence, the figures for GAACAGGGAAACTTGTTC (((((.(....).))))) were -27.2 kcal/mol and 37.1 °C.
On to GAACCACGAAAGTGTTTC (((.(((....))).))), for which the folding enthalpy in series [1] was -27.6 kcal/mol. The Tm in series [2] turned out to be 37.2 °C.
Turning to GAACCAGGAAACTGATTC (((.(((....))).))), the folding enthalpy in series [1] is -20.5 kcal/mol. Moreover, the Tm in series [2] turned out to be 32.3 °C.
With GAACCAGGAAACTGGTCC (.(((((....))))).), the folding enthalpy in series [1] is -12.6 kcal/mol. For the same sequence, the Tm in series [2] is 39.5 °C.
